Measurements gathered from unrelated publications.
Lines come from different studies, so protocols differ.
Target: Calcium/calmodulin-dependent protein kinase type II subunit delta (CAMK2D, Homo sapiens, UniProt Q13557)

`COc1ncccc1-c1cnn2ccc(N3CCN(C(=O)OC(C)C)CC3)nc12` gave a remaining binding of 83% (binding, competition with immobilised ligand; 1 µM).
`Cn1cc(-c2cc(F)cc(N3CCn4c(cc5c4CCCC5)C3=O)c2CO)cc(Nc2ccc(N3CCN(C4COC4)CC3)cn2)c1=O` has an inhibition of 11% (enzyme activity, inhibitor; 0.1 µM).
`O=c1[nH]c2ccccc2n1C1CCN(Cc2ccc(-c3[nH]c4cc5ncnc5cc4nc3-c3ccccc3)cc2)CC1` has a remaining signal of 97.7% (cell-free assay; 0.5 µM).
`Cn1cc(-c2cccc(N3CCc4c(sc5c4CC(C)(C)C5)C3=O)c2CO)cc(Nc2ccncn2)c1=O` has an inhibition of 3% (enzyme activity, inhibitor; 1 µM).
The remaining binding of `Cn1cncc1[C@@](O)(COc1ccc(C#N)cc1-c1ccc(OC(F)(F)F)cc1)c1ccc(C#N)cc1` is reported as 95% (cell-free assay, competition with immobilised ligand; 1 µM).
`CC(C)(C)c1cc(C=C(C#N)C#N)cc(Br)c1O` has a remaining activity of 96% (enzyme activity, inhibitor; 0.5 µM).
`Nc1ncc(-c2nc(N3CCOCC3)nc(N3CCOCC3)n2)c(C(F)F)n1` has a remaining binding of 66% (binding, competition with immobilised ligand; 10 µM).
`Cc1nn(C)cc1-c1nc2c(N3CCN(Cc4ccc(Cl)cc4)CC3)c(Cl)cnc2[nH]1` has a remaining binding of 94% (binding, competition with immobilised ligand; 1 µM).
